Data as given in ChEMBL document CHEMBL1177799 (Bioorg Med Chem Lett, 2010).

Target: T1, Adenosine receptor A1 (Homo sapiens, UniProt P30542)
T1 sequence (P30542 whole entry): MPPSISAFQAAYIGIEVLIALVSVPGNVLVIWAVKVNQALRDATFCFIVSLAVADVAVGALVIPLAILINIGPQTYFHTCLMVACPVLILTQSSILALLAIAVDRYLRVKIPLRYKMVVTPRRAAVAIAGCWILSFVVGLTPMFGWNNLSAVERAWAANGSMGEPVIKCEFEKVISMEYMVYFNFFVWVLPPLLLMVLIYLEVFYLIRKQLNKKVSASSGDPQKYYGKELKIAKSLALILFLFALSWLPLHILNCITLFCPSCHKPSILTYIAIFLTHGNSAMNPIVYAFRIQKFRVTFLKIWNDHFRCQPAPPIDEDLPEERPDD
Test: Displacement of [3H]-DPCPX from human adenosine A1 receptor expressed in CHO-K1 cells after 1 hr by scintillation counting
Format: cell-based
Method in brief: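 Commercial human A1 membranes (10 µg/well) in HEPES 50 mM, NaCl 100 mM, MgCl2 1 mM buffer; competition against [3H]-DPCPX (4.8 nM final), 1 h at room temperature with orbital shaking. Filtration harvest on polyethyleneimine-treated (0.5%) glass-fibre plates, air-dried, scintillation counting.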

Row | Ki | Compound
1 | 2600 nM | COc1ccc(N(CC(=O)O)C(C)=O)c2sc(NC(=O)c3ccc(F)cc3)nc12
2 | 1600 nM | COc1ccc(NC(C)=O)c2sc(NC(=O)c3ccc(F)cc3)nc12
3 | 35 nM | CCN(C(C)=O)c1ccc(OC)c2nc(NC(=O)c3cc[nH]c3)sc12
4 | 790 nM | CNC(=O)CN(C(C)=O)c1ccc(OC)c2nc(NC(=O)c3ccc(F)cc3)sc12
5 | 560 nM | COc1ccc(N(CC(N)=O)C(C)=O)c2sc(NC(=O)c3ccc(F)cc3)nc12
6 | 185 nM | CCN(C(C)=O)c1ccc(OC)c2nc(NC(=O)c3ccc(C(=O)NC)cc3)sc12
7 | 120 nM | CCN(C(C)=O)c1ccc(OC)c2nc(NC(=O)c3ccc(C(=O)N4CCN(C)CC4)cc3)sc12
8 | 9 nM | CCN(C(C)=O)c1ccc(OC)c2nc(NC(=O)c3cnn(Cc4cccc(F)c4)c3)sc12

Row | Compound | Ki
9 | CCN(C(C)=O)c1ccc(OC)c2nc(NC(=O)c3cnn(Cc4cccc(C(F)(F)F)c4)c3)sc12 | 6 nM

Target: Adenosine receptor A2a (Homo sapiens, UniProt P29274)
Sequence (P29274 whole entry): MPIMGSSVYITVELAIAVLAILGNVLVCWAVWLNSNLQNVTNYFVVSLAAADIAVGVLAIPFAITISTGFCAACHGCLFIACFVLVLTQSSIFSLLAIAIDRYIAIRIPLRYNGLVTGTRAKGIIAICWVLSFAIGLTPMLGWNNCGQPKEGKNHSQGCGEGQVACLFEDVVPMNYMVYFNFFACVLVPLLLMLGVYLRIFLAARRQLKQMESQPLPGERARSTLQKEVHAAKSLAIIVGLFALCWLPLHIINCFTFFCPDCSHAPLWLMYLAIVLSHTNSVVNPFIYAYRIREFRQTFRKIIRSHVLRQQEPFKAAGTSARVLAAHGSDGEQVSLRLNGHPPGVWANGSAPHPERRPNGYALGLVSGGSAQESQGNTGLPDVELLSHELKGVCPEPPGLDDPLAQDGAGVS
Test: Displacement of [3H]-ZM241385 from human adenosine A2A receptor expressed in CHO-K1 cells after 1 hr by scintillation counting
Format: cell-based

Row | Ki | Compound
10 | 2200 nM | COc1ccc(N(CC(=O)O)C(C)=O)c2sc(NC(=O)c3ccc(F)cc3)nc12
11 | 250 nM | COc1ccc(NC(C)=O)c2sc(NC(=O)c3ccc(F)cc3)nc12
12 | 18 nM | CCN(C(C)=O)c1ccc(OC)c2nc(NC(=O)c3cc[nH]c3)sc12
13 | 330 nM | CNC(=O)CN(C(C)=O)c1ccc(OC)c2nc(NC(=O)c3ccc(F)cc3)sc12
14 | 160 nM | COc1ccc(N(CC(N)=O)C(C)=O)c2sc(NC(=O)c3ccc(F)cc3)nc12
15 | 84 nM | CCN(C(C)=O)c1ccc(OC)c2nc(NC(=O)c3ccc(C(=O)NC)cc3)sc12
16 | 89 nM | CCN(C(C)=O)c1ccc(OC)c2nc(NC(=O)c3ccc(C(=O)N4CCN(C)CC4)cc3)sc12
17 | 3 nM | CCN(C(C)=O)c1ccc(OC)c2nc(NC(=O)c3cnn(Cc4cccc(F)c4)c3)sc12

Row | Compound | Ki
18 | CCN(C(C)=O)c1ccc(OC)c2nc(NC(=O)c3cnn(Cc4cccc(C(F)(F)F)c4)c3)sc12 | 3 nM

Target: T2, Adenosine receptor A2b (Homo sapiens, UniProt P29275)
T2 sequence (P29275 whole entry): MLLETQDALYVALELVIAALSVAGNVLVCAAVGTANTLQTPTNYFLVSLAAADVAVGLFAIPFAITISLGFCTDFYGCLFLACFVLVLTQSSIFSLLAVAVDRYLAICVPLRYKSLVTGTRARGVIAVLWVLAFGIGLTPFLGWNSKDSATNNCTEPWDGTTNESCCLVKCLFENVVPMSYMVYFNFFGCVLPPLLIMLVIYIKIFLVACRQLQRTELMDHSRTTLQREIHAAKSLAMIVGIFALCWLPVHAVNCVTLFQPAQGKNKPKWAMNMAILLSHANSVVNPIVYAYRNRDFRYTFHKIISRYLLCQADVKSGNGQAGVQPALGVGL
Test: Antagonist activity at human adenosine A2B receptor expressed in CHO cells assessed as inhibition of adenosine-induced cAMP production
Format: functional, cell-based
Method in brief: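 CHO cells stably transfected with human A2B receptor, grown overnight as monolayer (7500 cells/well), washed with Krebs buffer, then exposed to compounds in Krebs buffer (final DMSO 1.1%) for 20–25 min. Wells emptied, cells lysed and cAMP measured with an enzyme-fragment complementation cAMP kit for adherent cells.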

Row | IC50 | Compound
19 | 6000 nM | COc1ccc(N(CC(=O)O)C(C)=O)c2sc(NC(=O)c3ccc(F)cc3)nc12
20 | 350 nM | COc1ccc(NC(C)=O)c2sc(NC(=O)c3ccc(F)cc3)nc12
21 | 7 nM | CCN(C(C)=O)c1ccc(OC)c2nc(NC(=O)c3cc[nH]c3)sc12
22 | 350 nM | CNC(=O)CN(C(C)=O)c1ccc(OC)c2nc(NC(=O)c3ccc(F)cc3)sc12
23 | 60 nM | COc1ccc(N(CC(N)=O)C(C)=O)c2sc(NC(=O)c3ccc(F)cc3)nc12
24 | 21 nM | CCN(C(C)=O)c1ccc(OC)c2nc(NC(=O)c3ccc(C(=O)NC)cc3)sc12
25 | 38 nM | CCN(C(C)=O)c1ccc(OC)c2nc(NC(=O)c3ccc(C(=O)N4CCN(C)CC4)cc3)sc12
26 | 12 nM | CCN(C(C)=O)c1ccc(OC)c2nc(NC(=O)c3cnn(Cc4cccc(F)c4)c3)sc12

Row | Compound | IC50
27 | CCN(C(C)=O)c1ccc(OC)c2nc(NC(=O)c3cnn(Cc4cccc(C(F)(F)F)c4)c3)sc12 | 6 nM

Target: T2, Adenosine receptor A2b
Test: Displacement of [3H]ZM241385 from human adenosine A2B receptor expressed in CHO cells after 1 hr by scintillation counting
Format: cell-based
Method in brief: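 Whole CHO cells expressing human A2B receptor, harvested mechanically from 80% confluent flasks, frozen, then resuspended in assay buffer on assay day. Competition against [3H]ZM241385 (30 nM final), 1 h at room temperature with shaking. Harvest on 0.5% polyethyleneimine-treated filter plates, air-dried, scintillation counting.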

Row | Ki | Compound
28 | 130 nM | COc1ccc(NC(C)=O)c2sc(NC(=O)c3ccc(F)cc3)nc12
29 | 18 nM | CCN(C(C)=O)c1ccc(OC)c2nc(NC(=O)c3ccc(C(=O)N4CCN(C)CC4)cc3)sc12
30 | 6 nM | CCN(C(C)=O)c1ccc(OC)c2nc(NC(=O)c3cnn(Cc4cccc(F)c4)c3)sc12

Row | Compound | Ki
31 | CCN(C(C)=O)c1ccc(OC)c2nc(NC(=O)c3cnn(Cc4cccc(C(F)(F)F)c4)c3)sc12 | 4 nM
